Data published in ChEMBL document CHEMBL3259519, “Targeting triple-negative breast cancer cells with 6,7-bis(hydroxymethyl)-1H,3H-pyrrolo[1,2-c]thiazoles” (Eur J Med Chem, 2014).
pIC50: −log10 of the molar value. One block for each compound: values may come before it. Active and inactive are the calls of the source. No cut-off for these calls is given here.

How the values were obtained:
HCC1806 [1] = assay: Cell cycle arrest in ER, PR, HER2-deficient human HCC1806 cells as accumulation at pre-G0 phase phase at IC50 after 48 hrs by propidium staining-based FACS analysis; assay type: functional
How it was run: (§1)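 2x10^6 cells were attached overnight, then exposed to IC50 for 48 h (DMSO 0.1%). They were fixed in ice-cold 70% ethanol for 30 min in the dark, PBS-washed and stained with PI/RNase for 15 min at RT. Flow cytometry used 488 nm excitation and a 585/42 filter. Sub-G0, G0/G1, S and G2/M fractions were reported as mean ± SD (n≥5).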

MCF7 [2] = assay: Induction of DNA strand break in human MCF7 cells expressing ER and BRCA2 at IC50 after 48 hrs by alkaline comet assay; assay type: functional, cell-based
How it was run: (§2)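 5x10^5 cells got IC50 or 3x IC50 for 48 h (DMSO 0.1%); H2O2-treated cells served as positive control. Cells in 1% low-melt agarose went onto slides precoated with normal-melt agarose. Slides were lysed overnight in alkaline buffer (2.5 M NaCl, EDTA, Tris, DMSO, Triton X-100). Electrophoresis ran in 300 mM NaOH/1 mM EDTA (pH>13) at 25 V for 15 min. Slides were neutralized in Tris pH 7.4 and stained with 25 µg/mL ethidium bromide for fluorescence microscopy.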

MCF7 [3] = assay: Induction of DNA strand break in human MCF7 cells expressing ER and BRCA2 at 3 x IC50 after 48 hrs by alkaline comet assay; assay type: functional, cell-based; how it was run: as §2
HCC1806 [4] = assay: Induction of DNA strand break in ER, PR, HER2-deficient human HCC1806 cells at IC50 after 48 hrs by alkaline comet assay; assay type: functional, cell-based; how it was run: as §2
HCC1806 [5] = assay: Induction of DNA strand break in ER, PR, HER2-deficient human HCC1806 cells at 3 x IC50 after 48 hrs by alkaline comet assay; assay type: functional, cell-based; how it was run: as §2
HCC1806 [6] = assay: Antiproliferative activity against ER, PR, HER2-deficient human HCC1806 cells as growth inhibition after 24 hrs by MTT assay; assay type: functional, cell-based; conditions: HCC1806, 24 h
How it was run: (§3)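 Cells were seeded at 2x10^4/well and left to attach overnight. Compounds in DMSO were diluted in medium and applied for 24, 48, 72 or 96 h. Cells were then PBS-washed and given 0.5 mg/mL MTT (pH 7.4) at 37 °C for 4 h. Formazan was dissolved in acid isopropanol. IC50 came from dose-response curves by exponential decay fitting (r2>0.9), with 95% CI.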

HCC1806 [7] = assay: Antiproliferative activity against ER, PR, HER2-deficient human HCC1806 cells as growth inhibition after 48 hrs by MTT assay; assay type: functional, cell-based; conditions: HCC1806, 48 h; how it was run: as §3
HCC1806 [8] = assay: Antiproliferative activity against ER, PR, HER2-deficient human HCC1806 cells as growth inhibition after 72 hrs by MTT assay; assay type: functional, cell-based; conditions: HCC1806, 72 h; how it was run: as §3
HCC1806 [9] = assay: Antiproliferative activity against ER, PR, HER2-deficient human HCC1806 cells as growth inhibition after 96 hrs by MTT assay; assay type: functional, cell-based; conditions: HCC1806, 96 h; how it was run: as §3
HCC1954 [10] = assay: Antiproliferative activity against human HCC1954 cells expressing HER2 assessed as growth inhibition after 24 hrs by MTT assay; assay type: functional, cell-based; conditions: HCC1954, 24 h; how it was run: as §3
HCC1954 [11] = assay: Antiproliferative activity against human HCC1954 cells expressing HER2 assessed as growth inhibition after 48 hrs by MTT assay; assay type: functional, cell-based; conditions: HCC1954, 48 h; how it was run: as §3
HCC1954 [12] = assay: Antiproliferative activity against human HCC1954 cells expressing HER2 assessed as growth inhibition after 72 hrs by MTT assay; assay type: functional, cell-based; conditions: HCC1954, 72 h; how it was run: as §3
HCC1954 [13] = assay: Antiproliferative activity against human HCC1954 cells expressing HER2 assessed as growth inhibition after 96 hrs by MTT assay; assay type: functional, cell-based; conditions: HCC1954, 96 h; how it was run: as §3
MCF7 [14] = assay: Antiproliferative activity against human MCF7 cells expressing ER and BRCA2 assessed as growth inhibition after 24 hrs by MTT assay; assay type: functional, cell-based; conditions: MCF7, 24 h; how it was run: as §3
MCF7 [15] = assay: Antiproliferative activity against human MCF7 cells expressing ER and BRCA2 assessed as growth inhibition after 48 hrs by MTT assay; assay type: functional, cell-based; conditions: MCF7, 48 h; how it was run: as §3
MCF7 [16] = assay: Antiproliferative activity against human MCF7 cells expressing ER and BRCA2 assessed as growth inhibition after 72 hrs by MTT assay; assay type: functional, cell-based; conditions: MCF7, 72 h; how it was run: as §3
MCF7 [17] = assay: Antiproliferative activity against human MCF7 cells expressing ER and BRCA2 assessed as growth inhibition after 96 hrs by MTT assay; assay type: functional, cell-based; conditions: MCF7, 96 h; how it was run: as §3
MCF7 [18] = assay: Cytotoxicity against human MCF7 cells expressing ER and BRCA2 assessed as reduction of survival factor at IC50 incubated for 48 hrs measured after 12 days by crystal violet staining-based clonogenic assay; assay type: functional, cell-based
HCC1806 [19] = assay: Cytotoxicity against ER, PR, HER2-deficient human HCC1806 cells as reduction of survival factor at IC50 incubated for 48 hrs measured after 12 days by crystal violet staining-based clonogenic assay; assay type: functional
MCF7 [20] = assay: Cytotoxicity against human MCF7 cells expressing ER and BRCA2 assessed as reduction of total protein content at IC50 after 48 hrs by SRB assay relative to control; assay type: functional; parameters: scale not given: the % may be the effect or the level left
HCC1806 [21] = assay: Cytotoxicity against ER, PR, HER2-deficient human HCC1806 cells as reduction of total protein content at IC50 incubated for 48 hrs by SRB assay relative to control; assay type: functional; parameters: scale not given: the % may be the effect or the level left
MCF7 [22] = assay: Induction of apoptosis in human MCF7 cells expressing ER and BRCA2 assessed as decrease in viable cells at IC50 after 48 hrs by Annexin V/propidium iodide staining-based flow cytometry relative to control; assay type: functional
How it was run: (§4)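 2x10^6 cells were attached overnight, then given IC50 for 48 h (DMSO 0.1%). PBS-washed cells were stained with Annexin V-FITC and PI in binding buffer for 15 min at 4 °C in the dark. Flow cytometry used 488 nm excitation. Cells were gated as viable, apoptotic, late apoptotic/necrotic or necrotic, reported as mean ± SD (n≥5).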

HCC1806 [23] = assay: Induction of apoptosis in triple negative ER, PR, HER2-deficient human HCC1806 cells assessed as increase of late apoptotic/nectrotic cells at IC50 after 48 hrs by Annexin V/propidium iodide staining-based flow cytometry relative to control; assay type: functional, cell-based; how it was run: as §4
HCC1806 [24] = assay: Induction of apoptosis in triple negative ER, PR, HER2-deficient human HCC1806 cells assessed as decrease of viable cells at IC50 after 48 hrs by Annexin V/propidium iodide staining-based flow cytometry relative to control; assay type: functional; how it was run: as §4
MCF7 [25] = assay: Induction of apoptosis in human MCF7 cells expressing ER and BRCA2 assessed as increase of late apoptotic/nectrotic cells at IC50 after 48 hrs by Annexin V/propidium iodide staining-based flow cytometry relative to control; assay type: functional, cell-based; how it was run: as §4
MCF7 [26] = assay: Induction of apoptosis in human MCF7 cells expressing ER and BRCA2 assessed as early apoptotic cells at IC50 after 48 hrs by Annexin V/propidium iodide staining-based flow cytometry relative to control; assay type: functional, cell-based; how it was run: as §4
MCF7 [27] = assay: Induction of apoptosis in human MCF7 cells expressing ER and BRCA2 assessed as increase of necrotic cells at IC50 after 48 hrs by Annexin V/propidium iodide staining-based flow cytometry relative to control; assay type: functional, cell-based; how it was run: as §4
HCC1806 [28] = assay: Induction of apoptosis in triple negative ER, PR, HER2-deficient human HCC1806 cells assessed as increase of necrotic cells at IC50 after 48 hrs by Annexin V/propidium iodide staining-based flow cytometry relative to control; assay type: functional, cell-based; how it was run: as §4
MCF7 [29] = assay: Induction of apoptosis in human MCF7 cells expressing ER and BRCA2 assessed as increase in p53 expression at IC50 after 48 hrs by Western blotting analysis relative to control; assay type: functional, cell-based
How it was run: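 Cells were treated with IC50 for 48 h and lysed on ice in RIPA with protease inhibitors, then sonicated and centrifuged. Protein was quantified by BCA and separated on 10% SDS-PAGE, then transferred and blocked with 4% BSA/TBS-T. Blots were probed overnight at 4 °C with anti-p53 (DO7) and actin, then anti-mouse secondary. ECF fluorescence was scanned and quantified.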

MCF7 [30] = assay: Cell cycle arrest in human MCF7 cells expressing ER and BRCA2 assessed as decrease in accumulation at G0/G1 phase at IC50 after 48 hrs by propidium staining-based FACS analysis; assay type: functional; how it was run: as §1
MCF7 [31] = assay: Cell cycle arrest in human MCF7 cells expressing ER and BRCA2 assessed as increase in accumulation at S phase at IC50 after 48 hrs by propidium staining-based FACS analysis; assay type: functional; how it was run: as §1
MCF7 [32] = assay: Cell cycle arrest in human MCF7 cells expressing ER and BRCA2 assessed as blockade at G2/M phase at IC50 after 48 hrs by propidium staining-based FACS analysis; assay type: functional; how it was run: as §1
HCC1806 [33] = assay: Cell cycle arrest in ER, PR, HER2-deficient human HCC1806 cells as accumulation at S phase at IC50 after 48 hrs by propidium staining-based FACS analysis; assay type: functional; how it was run: as §1
HCC1806 [34] = assay: Cell cycle arrest in ER, PR, HER2-deficient human HCC1806 cells as decrease in accumulation at G0/G1 phase at IC50 after 48 hrs by propidium staining-based FACS analysis; assay type: functional; how it was run: as §1
HCC1806 [35] = assay: Induction of apoptosis in ER, PR, HER2-deficient human HCC1806 cells as increase in Bax/Bcl2 expression ratio at IC50 after 48 hrs by flow cytometry relative to control
MCF7 [36] = assay: Induction of apoptosis in human MCF7 cells expressing ER and BRCA2 assessed as increase in Bax/Bcl2 expression ratio at IC50 after 48 hrs by flow cytometry relative to control
HCC1806 [37] = assay: Induction of apoptosis in triple negative ER, PR, HER2-deficient human HCC1806 cells assessed as reduction of long term cell survival at IC50 after 48 hrs by clonogenic assay relative to control

- pIC50 (HCC1806 [6]): 4.10
- pIC50 (HCC1806 [7]): 4.58
- pIC50 (HCC1806 [8]): 4.92
- pIC50 (HCC1806 [9]): 5.27
- pIC50 (HCC1954 [10]): < 4.00
- pIC50 (HCC1954 [11]): 4.18
- pIC50 (HCC1954 [12]): 4.33
- pIC50 (HCC1954 [13]): 4.56
- pIC50 (MCF7 [14]): < 4.00
- pIC50 (MCF7 [15]): 4.06
- pIC50 (MCF7 [16]): 4.27
- pIC50 (MCF7 [17]): 4.53
Compound: Cc1c(CO)c(CO)c2n1[C@@H](c1ccc(O)cc1)SC2
- Activity (HCC1806 [1]): Active
- Activity (MCF7 [2]): Active
- Activity (MCF7 [3]): Active
- Activity (HCC1806 [4]): Active
- Activity (HCC1806 [5]): Active
- Activity (MCF7 [18]): Active
- Activity (HCC1806 [19]): <2%
- Activity (MCF7 [20]): 15.4%
- Activity (HCC1806 [21]): 50%
- Activity (MCF7 [22]): 21.4%
- Activity (HCC1806 [23]): Active
- Activity (HCC1806 [24]): Active
- Activity (MCF7 [25]): Active
- Activity (MCF7 [26]): Active
- Activity (MCF7 [27]): Active
- Activity (HCC1806 [28]): Active
- Activity (MCF7 [29]): Active
- Activity (MCF7 [30]): Active
- Activity (MCF7 [31]): Active
- Activity (MCF7 [32]): inactive
- Activity (HCC1806 [33]): Active
- Activity (HCC1806 [34]): Active
- Activity (HCC1806 [35]): Active
- Activity (MCF7 [36]): Active
- Activity (HCC1806 [37]): 1.4%

- pIC50 (HCC1806 [6]): < 4.00
- pIC50 (HCC1806 [7]): 4.20
- pIC50 (HCC1806 [8]): 4.11
- pIC50 (HCC1806 [9]): 4.54
- pIC50 (HCC1954 [10]): < 4.00
- pIC50 (HCC1954 [11]): 4.25
- pIC50 (HCC1954 [12]): 4.83
- pIC50 (HCC1954 [13]): 4.93
Compound: Cc1c(CO)c(CO)c2n1[C@H](c1ccccc1)SC2

- pIC50 (HCC1806 [6]): < 4.00
- pIC50 (HCC1806 [7]): 4.38
- pIC50 (HCC1806 [8]): 4.57
- pIC50 (HCC1806 [9]): 4.67
- pIC50 (HCC1954 [10]): 4.00
- pIC50 (HCC1954 [11]): 4.16
- pIC50 (HCC1954 [12]): 4.25
- pIC50 (HCC1954 [13]): 4.47
- pIC50 (MCF7 [14]): < 4.00
- pIC50 (MCF7 [15]): < 4.00
- pIC50 (MCF7 [16]): < 4.00
- pIC50 (MCF7 [17]): < 4.00
Compound: Cc1c(CO)c(CO)c2n1[C@H](c1ccccc1)SC2(C)C
